# PubChem BioAssay
# A number with no mark means an inactive call. Records with an inconclusive call do not appear. The source made the active and inactive calls.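 How the source made its calls, unless noted: active means cell viability at or below a set limit in both duplicate runs, the limit being the all-compound median minus 4 SD (cut at about 23% in these data, passing the limit was not always enough); inconclusive means no clear call, values can overlap the other calls; inactive means the rest.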
# Assays:
# [1] = S. cerevisiae growth inhibition in permissive medium (OD615), pilot counter-assay for S. cerevisiae lifespan shortening project, permissive growth control (AID 705;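 active means growth inhibition above 25% in both replicates, a cutoff set 3 SD above the mean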); settings: OD615, 24 h, at 10 µM, active compounds read high
# Outline: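 Test system: Saccharomyces cerevisiae strain carrying genetically modified DeaD replicative-lifespan system; buffer or medium: SC raffinose/galactose permissive medium; dosing: one dose 10 µM, DMSO 0.25% final; times: 24 h exposure, 30 °C; measured by: OD at 615 nm; read-out basis: growth inhibition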
# [2] = S. cerevisiae growth inhibition in restrictive medium, OD615, pilot screen, restrictive growth control, yeast lifespan reduction project (AID 706;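 active means growth inhibition above a set limit, 3 SD over mean compound inhibition, in both replicates, cut at about 43% in these data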;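 further: modified DeaD lifespan yeast strain shifted to restrictive glucose medium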); settings: OD615, 48 h, at 10 µM, active compounds read high
# Outline: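 material = engineered S. cerevisiae DeaD strain | buffer or medium = glucose-based CSMM-D restrictive medium | dosing = one concentration, 10 µM final, 0.25% DMSO | schedule = 4 h pre-growth plus 48 h compound exposure, 30 °C | detection = OD615 absorbance reading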
# [3] = doxorubicin toxicity protection in MRP-1 cells – H69AR cells, CellTiter-Glo, duplicate, MRP-1 activator project, pilot screen (AID 807;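 active means viability increase at or above a cutoff of the median across tested compounds plus 3 SD, cut at about 8.5% in these data, passing the limit was not always enough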;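 further: compound pretreatment 18-22 h then 72 h combined with doxorubicin; 0% = doxorubicin alone and 100% = vehicle without doxorubicin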); settings: H69AR viability with doxorubicin, CellTiter-Glo luminescence; at 10 µM; active compounds read high
# [4] = viability of HCT116 without oncogenic beta-catenin – human colon tumor cells, pilot screen (AID 823); settings: HCT116 beta-catenin knockout viability, CellTiter-Glo, 60 h; at 10 µM; active compounds read low;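 further: 0% = wells killed by 20 µM Hyamine and 100% = untreated DMSO cell wells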
# [5] = viability of PTEN-null HCT116 cells – cell-based, HCT116 clonal line, CellTiter-Glo, pilot screen (AID 824;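 active means viability at or below 27.92% in each of two runs, the all-compound median minus 4 SD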;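 further: 0% = 20 µM Hyamine control and 100% = vehicle cell control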); settings: HCT116 PTEN-deleted viability, 60 h, at 10 µM, active compounds read low
# [6] = RAM pathway blockade in budding yeast – dse1pr::URA3 reporter, 5-FOA selection, pilot screen (AID 869;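 active means inhibition over a set limit, the all-compound mean plus 3 SD, in both replicate runs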;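 further: 0% = DMSO wells with no growth and 100% = 10 µM 1-NA-PP1 with full growth; RAM network block rescues cells from 5-FOA so hits raise OD615 growth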); settings: S. cerevisiae dse1pr::URA3 5-FOA growth, OD615, 2 d; at 10 µM; active compounds read high; strain carries analog-sensitive mutant Cbk1 kinase
# [7] = RAM signaling pathway blockade in yeast – S. cerevisiae, Pdr1DBD-CYC8 efflux-inhibited sensitized strain, primary screen (AID 1298;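 active means RAM network inhibition above 8.4% in each of two replicates, 3 SD over the compound average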;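 further: 0% = DMSO untreated cells without growth and 100% = 10 µM 1-NA-PP1 full growth; higher means more yeast growth rescued from 5-FOA killing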); settings: S. cerevisiae cbk1-as DSE1-URA3 strain, 5-FOA growth OD615, 2 d; at 50 µM; active compounds read high
SMILES,growth inhibition [1],growth inhibition [2],viability increase [3] [%],viability [4],viability [5],inhibition [6] [%],RAM network inhibition [7] [%]
O=C(Nc1nnc(-c2ccc(Cl)s2)o1)C1CCCCC1,-14.7%,-4.65%,-4.45,68.4%,63.2%,3.44,3.62
COc1ccc(C(=O)N2CCN(c3ccc(C)cc3)CC2)cc1OC,-10.4%,-14.2%,-1.27,103%,90.2%,0.81,3.75
CN(C)c1nc(Oc2ccc(C(=O)OCC(=O)Nc3ccccc3)cc2)nc(N(C)C)n1,5.09%,5.01%,-3.31,95.6%,94.3%,2.15,1.24
CC1CN(c2cc(=O)n(Cc3ccc(F)cc3)c(=O)[nH]2)CC(C)O1 (stereo unspecified),5.64%,-6.42%,0.06,99.4%,105%,1.31,-0.24
CSc1ncccc1C(=O)OCC(=O)c1cc2ccccc2o1,-12.5%,-20.7%,0.25,85%,93.7%,3.42,4.75
Cc1c(C(=O)N2CCN(C(=O)c3ccco3)CC2)sc2nc(-c3ccc(F)cc3)cn12,-0.195%,3.62%,-2.53,91.8%,89.3%,0.195,3.7
COCC(=O)NCc1nc2ccccc2n1Cc1ccccc1F,-7.99%,-15.2%,-1.11,98.2%,99.2%,1.59,0.88
CCOC(=O)C1C(=O)OC2(CCOC(C)(C)C2)C1C(=O)OCC (stereo unspecified),1.65%,7.69%,-0.15,105%,100%,1.38,0.98
O=C(CC12CC3CC(CC(C3)C1)C2)NCO,4.32%,5.98%,0.63,100%,104%,1.92,-1.39
Cc1ccc(-c2nc(CS(=O)CC(=O)NCCN3CCOCC3)c(C)o2)cc1 (stereo unspecified),-6.06%,2.29%,-0.04,92.9%,98%,1.84,2.15
O=C(Nc1ccccc1Oc1ccccc1)C1CC1,-13.6%,3.26%,-2.26,89.5%,93.1%,0.595,3.21
O=C(NC1CCN(Cc2ccccc2)CC1)C1CCCN(c2nnc(-n3cccc3)s2)C1 (stereo unspecified),-4.03%,11.1%,-4.97,93.1%,84.5%,0.085,0.11
COc1cccc(NS(=O)(=O)c2cn(C)c(=O)n(C)c2=O)c1,-11%,-3.64%,-0.89,93.7%,92.9%,2.42,0.89
CCCCn1c(CN2CCN(C(=O)c3ccco3)CC2)nc2c1c(=O)n(C)c(=O)n2C,-3.45%,-7.47%,-4.33,101%,98%,0.905,2.15
CC1CCCCC1NC(=O)c1nnc(Cc2ccc(Cl)cc2)o1 (stereo unspecified),-9.84%,-0.745%,3.87,104%,90.8%,1.07,9.76
Cc1ccc(S(=O)(=O)Cc2ccc(C(=O)N3CCCCCC3)o2)cc1,-10.6%,-22.4%,-1.93,98.8%,96.2%,1.73,8.33
COC(=O)c1nc2n(n1)C(c1cccc(Cl)c1)C1=C(CCCC1=O)N2 (stereo unspecified),-4.09%,7.08%,-2.99,98.1%,95.3%,0.155,1.89
O=C(c1cnn2c(C(F)(F)F)cc(-c3ccco3)nc12)N1CCCCCC1,-14.5%,-11.4%,-4.15,91.3%,91.5%,0.705,1.5
COC(=O)c1nnn(Cc2ccccc2)c1N,-6.96%,-7.86%,-1.68,103%,98.8%,0.585,0.17
O=C(COC(=O)c1ccc(Br)o1)Nc1nc2ccccc2s1,-11.2%,-4.01%,-4.65,90.5%,87.8%,0.75,1.88
CC1CCC(n2c(=S)[nH]c3ccccc3c2=O)CC1 (stereo unspecified),13%,23%,-4.34,81.5%,75.4%,0.285,5.25
COc1ccc(-c2nc(Cn3c(SCc4cccc(F)c4)nc4ccncc43)c(C)o2)cc1OC,4.55%,30.2%,-3.1,69.9%,60.1%,1,3.81
CCOC(=O)c1sc(NC(=O)c2cccnc2)nc1C,-7.2%,-2%,-3.19,102%,97.7%,1.7,1.1
O=C(COC(=O)c1cc2ccccc2o1)c1ccccc1,-8.98%,2%,-0.26,96.9%,98.1%,-0.115,2.95

SMILES,growth inhibition [1],growth inhibition [2],viability increase [3] [%],viability [4],viability [5],inhibition [6] [%],RAM network inhibition [7] [%]
Cc1nnc(SCC(=O)Nc2ccc3c(c2)COC3=O)n1-c1ccccc1,-9.99%,0.555%,-0.13,98.8%,92.8%,3.27,1.16
CCOC(=O)N1CCN(C(=O)c2cn(-c3ccc(C)c(C)c3)c(=O)c3ccccc23)CC1,-10.6%,-0.85%,-2.69,85.6%,94.4%,0.51,-0.53
O=C(c1ccccn1)N(CC1CCCO1)C1(C(=O)NC2CCCCC2)CCCCC1 (stereo unspecified),-4.99%,-10.3%,-0.31,85.5%,92.3%,1.69,-0.32
COCCCNC(=O)CN1C(=O)CSc2ncccc21,-3.21%,3.79%,0.91,105%,101%,2.06,2.8
O=C(Nc1nc(-c2ccccn2)cs1)c1ccc(Cl)s1,94.1% (active),96.8% (active),-8.93,10.6% (active),22.1% (active),-1.18,-2.58
COC(=O)c1c(NC(=O)C2CC2)sc2c1CCN(C(C)=O)C2,-10.8%,-31.3%,-0.44,105%,91.6%,1.98,-1.38
O=C(Oc1ccccc1)c1cccc(N2C(=O)CCC2=O)c1,-1.76%,0.85%,-1.06,105%,105%,1.27,1.74
O=C(NC12CC3CC(CC(C3)C1)C2)c1cccnc1,-3.12%,15.7%,-0.51,104%,97.7%,2.61,3.7
O=C(NCC1CCCO1)c1ccc2c(c1)N(Cc1ccccc1)C(=O)CS2=O (stereo unspecified),-1.31%,8.91%,-0.66,91.2%,88.3%,1.06,0.78
CCOC(=O)c1[nH]c(C)c(C(=O)N(CC)CC)c1C,-10.8%,-5.69%,0.21,97%,107%,1.27,-0.57
CCOC(=O)CNC(=O)C(NC(=O)C1CCC(C)CC1)C(C)CC (stereo unspecified),0.975%,-17.8%,-1.73,98.8%,98%,0.95,0.93
CCCCOC(=O)CCc1n[nH]c(=O)[nH]c1=O,-11.1%,-17.6%,-1.14,99.8%,99%,2.12,2.93
COc1ccc(-n2c(Cn3c(=O)sc4ccccc43)nnc2SCC(N)=O)cc1,-10.9%,-0.695%,0.09,101%,101%,1.29,0.06
CCOC(=O)c1[nH]c(=O)[nH]c1CSc1nc(C)cc(C)n1,-4.23%,7.25%,-3.65,102%,96.9%,0.985,5.37
Cc1cc(Nc2ccc(C)c(C)c2)n2nc(C)nc2n1,6.21%,10.1%,-4.63,105%,96.9%,0.77,3.69
Cc1onc(-c2ccccc2Cl)c1C(=O)Nc1ccccc1C(N)=O,-9.31%,-29.5%,-3.08,90.2%,85.5%,0.895,0.67
CCOC(=O)C(C)Sc1nnc(Cc2cc(=O)[nH]c(=O)[nH]2)n1-c1cccc(OC)c1 (stereo unspecified),-8.94%,-10%,0.04,101%,96.9%,0.395,-1.47
Cc1cc(C)n2c(SCC(=O)Nc3ccccc3)nnc2n1,-7.49%,-9.43%,-2.57,102%,91.4%,1.94,-0.67
c1ccc(CNc2nc3ccccc3[nH]2)cc1,-4.7%,2.9%,-5.29,75.8%,80.7%,1.3,0.44
COCCCNC(=O)Cn1ncc2ccsc2c1=O,-4.86%,3.33%,1.3,107%,101%,-0.05,-0.97
CCCCSc1nnc(C)c(=O)[nH]1,-8.76%,-12.2%,-0.85,97.6%,102%,1.26,7.32
COc1ccc(-c2nc(CSCC(=O)N3CCN(C4CCCCC4)CC3)c(C)o2)cc1OC,-5.55%,7.03%,-1.54,87.8%,96.3%,1.04,2.38
N#Cc1nc(-c2ccccc2F)oc1NCc1ccccc1,-4.66%,11.3%,1.59,107%,90.5%,1.98,3.96
Cc1cc(C)c(S(=O)(=O)NCCCN2CCOCC2)cc1Br,-7.38%,-14.8%,-2.34,91.8%,90.9%,0.75,0.92
